Sampled rows, rich in hits. Any-hit rate of the full collection: about 1.7%.
TPT1 inh: C. albicans TPT1 enzyme inhibition; inhibition, % at 5 µM; 300,000 tested, 0.81% active; recombinant caTPT1, FP RNA substrate dephosphorylation;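 active = inhibition above the mean of all tested compounds plus 3 SD, set per screening campaign, cut at about 24% in these data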
HNF4A DNA FP: change in binding of human HNF4 alpha to DNA | P41235 | HNF4a-FITC DNA binding, fluorescence polarization, 1 h | activity change, % at 10 µM | 360,000 tested, 0.3% active | AID 1224865; in the data active = activity change above about 30%, passing the limit was not always enough
CSN inh: blocks human CSN-mediated cullin deneddylation | Purified CSN, SCF-Nedd8-OG deneddylation, fluorescence polarization | inhibition, % at 12.5 µM | 360,000 tested, 0.38% active | AID 651999;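 active = pattern-corrected inhibition above about 35%, with an unprinted fluorescence ratio check between 0.5 and 1.5, limit read from the data, passing the limit was not always enough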
Target sequence (Q92905 whole entry, looked up, one chain of several): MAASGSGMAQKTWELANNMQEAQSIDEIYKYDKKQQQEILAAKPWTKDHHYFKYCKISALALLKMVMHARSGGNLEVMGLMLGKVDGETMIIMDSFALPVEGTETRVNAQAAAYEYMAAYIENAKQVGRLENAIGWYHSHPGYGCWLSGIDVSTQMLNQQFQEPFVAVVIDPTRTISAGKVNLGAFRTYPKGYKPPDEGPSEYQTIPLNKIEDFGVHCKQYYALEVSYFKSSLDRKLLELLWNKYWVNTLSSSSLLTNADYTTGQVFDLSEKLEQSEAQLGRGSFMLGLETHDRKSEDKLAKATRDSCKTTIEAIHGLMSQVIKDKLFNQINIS
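test system = HEK293T-derived human Csn5 enzyme | amount = 0.24 nM Csn5 enzyme, final concentration | medium = Tris/NaCl/DTT buffer, pH 7.5 | schedule = 90 min reaction at room temperature | signal = FP | evaluation = inhibition of Csn5 cleavage, % | compound dosing = single dose of 12.5 µM compound with 0.25% DMSO | probe or stimulus = 10 nM SCFSkp2-Nedd8OG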
Rpn11 block: blocks the human proteasome subunit Rpn11; O00487; 360,000 tested, 0.59% active; human 26S proteasome, Ub4-pepOG fluorescence polarization; 20S core pre-blocked with epoxomicin; inhibition, % at 20 µM;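 active = inhibition at 20 µM, scaled to each plate's controls, above about 33%, limit read from the data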
IDE cell inh: inhibitors of human insulin-degrading enzyme in cells. inhibition, % at 5.59 µM. 320,000 tested, 0.41% active. HEK cells, FAbetaB cleavage, fluorescence polarization. P14735;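 active = percent inhibition above the average of all tested compounds plus 3 SD, set per screening campaign, cut at about 16% in these data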;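 note: IDE supplied by intact live HEK cells; FP after avidin binding of uncleaved biotin substrate so inhibition keeps polarization high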
IDE act: activators of human insulin-degrading enzyme in cells; P14735; HEK cells, FAbeta-B cleavage, fluorescence polarization; 0% vehicle, 100% cell-free pure enzyme wells; activation, % at 5.96 µM; 340,000 tested, 0.073% active; AID 493087;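 active = activation above the mean of all tested compounds plus 3 SD, set per screening campaign, cut at about 17% in these data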
Rpn11 inh conf: Rpn11 inhibition confirmation, single concentration; shares compounds with Rpn11 block; purified human 26S proteasome, Ub4-pepOG fluorescence polarization; proteasome pretreated with epoxomicin; inhibition, % at 20 µM; 1,900 tested, 29% active
MMP-2 counter: counter-screen for RPN11 inhibitors: inhibition of human MMP-2; recombinant MMP-2, FRET peptide cleavage fluorescence; AID 602330; shares compounds with Rpn11 block; 1,900 tested, 4% active; inhibition, % at 20 µM;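 note: human MMP-2 activated beforehand with APMA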
Thrombin FP: blocks bovine thrombin, flagging nonselective RPN11 hits | 1,900 tested, 13% active | bovine thrombin cleavage of Ub4-pepOG, fluorescence polarization | shares compounds with Rpn11 block | inhibition, % at 20 µM;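 active = mean inhibition at least 40% at 20 µM, or signal 3 deviations below plate average, so some actives read negative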
Of the large screens only hits and unclear results are named; the others gave an inactive call (follow-up assays come after a bar, where shown); ! = not confirmed by another sample. Cut-off read from the data, not from the text of the source, unless noted: active = inhibition above about 40%; inactive = the rest.

COc1cc(C(=O)NCC(=O)OCc2ccccc2Cl)cc(OC)c1OC	none
Cc1sc2nc(CSC(C)C(=O)N(C)CC(=O)Nc3ccccc3C(F)(F)F)[nH]c(=O)c2c1C (stereo not given)	none
CCC(C)Sc1ccc(-c2nc3cc(C)ccn3c2NC2CCCCC2)cc1 (stereo not given)	HNF4A DNA FP 44.6!, Rpn11 block 115.1 (no result: TPT1 inh) | Rpn11 inh conf inactive | MMP-2 counter inactive | Thrombin FP inactive
Cc1nnc(N/N=C\c2ccc(-c3ccccc3[N+](=O)[O-])o2)n1N	Rpn11 block 65 | Rpn11 inh conf inactive | MMP-2 counter inactive | Thrombin FP inactive
CC(C)Oc1cccc(NC(=O)C2(C)CCCN2C(=O)C(C)C)c1 (stereo not given)	none (no result: TPT1 inh, IDE cell inh, IDE act)
CCCCCCSc1ccc(-c2nc3ccc(C)cn3c2NC2CCCCC2)cc1	none
NS(=O)(=O)c1ccc(N/N=C/c2cn(-c3ccccc3)nc2-c2ccccc2)c([N+](=O)[O-])c1	none
CCc1cc(C(=O)NNC(=S)NC2CCCCC2)cs1	none
O=C(Cc1ccccc1)Nc1ccc(N2CCOCC2)cc1	none
COc1ccc(-c2ccc3sc4ccccc4c(=O)c3c2)cn1	Rpn11 block 124 | Rpn11 inh conf inactive | MMP-2 counter inactive | Thrombin FP inactive
COc1ccccc1NC(=O)CCc1nc2sc3c(c2c(=O)[nH]1)CCCC3	Rpn11 block 44 | Rpn11 inh conf 67 | MMP-2 counter inactive | Thrombin FP inactive
CCOC(=O)N1CCN(C(=O)CCC(=O)c2ccc(OCC)cc2)CC1	none
COc1cc(CN2c3ccccc3C(=O)CS2(=O)=O)cc(OC)c1	Rpn11 block 58 (no result: TPT1 inh, IDE cell inh) | Rpn11 inh conf 82 | MMP-2 counter inactive | Thrombin FP inactive
COc1ccc2c(-c3cc4ccc(OCc5ccc(F)cc5)cc4oc3=O)cc(=O)oc2c1	Rpn11 block 78 | Rpn11 inh conf inactive | MMP-2 counter inactive | Thrombin FP inactive
COC(=O)[C@@]12C[C@@H](CC(=O)NCc3cccc4ccccc34)C(=O)N(Cc3ccco3)C1=CCC(C)(C)C2	none (no result: TPT1 inh, Rpn11 block, IDE cell inh, IDE act)
C[C@@H](NC(=O)c1ncn2c1c(=O)[nH]c1ccc(Br)cc12)c1ccccc1	Rpn11 block active (no result: TPT1 inh, IDE cell inh, IDE act) | Rpn11 inh conf inactive | MMP-2 counter inactive | Thrombin FP inactive
COc1ccc2c(c1)Cc1sc(NC(=O)c3ccco3)nc1-2	Rpn11 block 152 | Rpn11 inh conf inactive | MMP-2 counter inactive | Thrombin FP inactive
CCC(=O)Nc1c(C#N)c2nc3ccccc3nc2n1C1CCCCC1	Rpn11 block 92.2 | Rpn11 inh conf inactive | MMP-2 counter inactive | Thrombin FP inactive
COc1ccccc1NS(=O)(=O)c1ccc(C)c(NS(=O)(=O)c2cc(NC(C)=O)ccc2OC)c1	none (no result: TPT1 inh, IDE cell inh)
O=c1cc(O)c2c(=O)n(C3CCCCC3)c3ccccc3c2o1	Rpn11 block 62 | Rpn11 inh conf inactive | MMP-2 counter inactive | Thrombin FP inactive
CCOC(=O)C1(C)CCN1C(=O)c1ccc(N(C)C)cc1 (stereo not given)	none (no result: TPT1 inh, IDE cell inh, IDE act)
CN(C)C(=O)CCSc1nnc(-c2ccco2)o1	Rpn11 block 31.9 | Rpn11 inh conf inactive | MMP-2 counter inactive | Thrombin FP inactive
CC(C)(C)c1ccc(CC(=O)N2CCC2(C)C(=O)NCc2cccs2)cc1 (stereo not given)	none (no result: TPT1 inh, IDE cell inh, IDE act)
Cc1cccc(C)c1-n1nnnc1C(c1ccnc2ccccc12)N(CCN(C)C)Cc1ccccc1 (stereo not given)	none (no result: TPT1 inh, Rpn11 block, IDE cell inh, IDE act)
Cc1ccc(/C=C2\C(=O)ON=C2c2ccccc2)o1	none (no result: IDE act)
CC1=C(C(=O)Nc2cc(C(=O)N3CCN(c4ccc(Cl)cc4)CC3)ccc2C)SCCO1	none (no result: TPT1 inh, IDE cell inh, IDE act)
Cc1ccc2nc(/N=C(\N)NC(=O)N3c4ccccc4Sc4ccccc43)nc(C)c2c1	Rpn11 block 45 | Rpn11 inh conf inactive | MMP-2 counter inactive | Thrombin FP inactive
